Reference: PMC9720105 (Redox Biology, 2022)

Columns and labels:
[1] = target: recombinant KEAP1-Kelch domain (Homo sapiens, UniProt Q14145); assay: biochemical; type: binding
KEAP1 in HEK293T cells = KEAP1 in HEK293T cells (Homo sapiens, UniProt Q14145); assay: KEAP1 degradation in HEK293T cells; type: cell-based
KEAP1 in BEAS-2B cells = KEAP1 in BEAS-2B cells (Homo sapiens, UniProt Q14145); assay: KEAP1 degradation in BEAS-2B cells; type: cell-based
KEAP1 in HCA7 cells = KEAP1 in HCA7 cells (Homo sapiens, UniProt Q14145); assay: KEAP1 degradation in HCA7 cells; type: cell-based; details: 48 h
Sequence of KEAP1 in HCA7 cells (Q14145 whole entry): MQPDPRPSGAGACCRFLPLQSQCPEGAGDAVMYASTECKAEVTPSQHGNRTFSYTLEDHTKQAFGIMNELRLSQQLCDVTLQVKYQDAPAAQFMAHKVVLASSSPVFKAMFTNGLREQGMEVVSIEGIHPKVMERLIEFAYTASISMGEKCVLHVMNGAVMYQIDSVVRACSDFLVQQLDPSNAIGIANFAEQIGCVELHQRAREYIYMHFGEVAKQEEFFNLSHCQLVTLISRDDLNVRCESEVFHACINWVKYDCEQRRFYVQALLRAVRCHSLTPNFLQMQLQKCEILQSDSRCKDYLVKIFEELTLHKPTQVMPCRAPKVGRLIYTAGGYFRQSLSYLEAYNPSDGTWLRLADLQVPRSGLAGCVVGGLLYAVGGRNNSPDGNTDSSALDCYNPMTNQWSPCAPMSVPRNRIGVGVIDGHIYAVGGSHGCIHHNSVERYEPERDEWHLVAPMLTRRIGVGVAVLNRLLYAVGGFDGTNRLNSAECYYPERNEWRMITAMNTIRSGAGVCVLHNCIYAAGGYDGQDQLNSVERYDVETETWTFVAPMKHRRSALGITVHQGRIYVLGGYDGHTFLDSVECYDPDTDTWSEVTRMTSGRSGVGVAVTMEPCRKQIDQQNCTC
How it was run: (§1)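 HEK293T, HCA7 and A549 cells were grown in DMEM with 10% FBS and pen/strep; BEAS-2B in LHC-9 with pen/strep; all at 37 °C, 10% CO₂. Cells were exposed to test compound for 48 h, lysed, run on 4–12% SDS-PAGE and transferred to nitrocellulose. Blocking was 5% skim milk for 1 h at RT. Probes were anti-KEAP1, CRBN, NQO1 or HO-1, with HRP anti-β-actin loading control and HRP secondaries. Blots represent 3 independent experiments.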

[2] = target: KEAP1 (G333C mutation in the KEAP1-Kelch domain) in A549 cells (Homo sapiens, UniProt Q14145, G333C); assay: KEAP1 degradation in A549 cells; type: cell-based; details: 48 h
Sequence of KEAP1 (G333C mutation in the KEAP1-Kelch domain) in A549 cells (Q14145 whole entry G333C, the tested form may be a part): as the sequence (Q14145 whole entry) above, with G333C counted along it
How it was run: as §1

CRBN = CRBN (Homo sapiens, UniProt Q96SW2); assay: CRBN levels by immunoblotting; type: cell-based; details: HEK293T, HCA7, BEAS-2B, and A549 cells, 48 h
Sequence of CRBN (Q96SW2 whole entry): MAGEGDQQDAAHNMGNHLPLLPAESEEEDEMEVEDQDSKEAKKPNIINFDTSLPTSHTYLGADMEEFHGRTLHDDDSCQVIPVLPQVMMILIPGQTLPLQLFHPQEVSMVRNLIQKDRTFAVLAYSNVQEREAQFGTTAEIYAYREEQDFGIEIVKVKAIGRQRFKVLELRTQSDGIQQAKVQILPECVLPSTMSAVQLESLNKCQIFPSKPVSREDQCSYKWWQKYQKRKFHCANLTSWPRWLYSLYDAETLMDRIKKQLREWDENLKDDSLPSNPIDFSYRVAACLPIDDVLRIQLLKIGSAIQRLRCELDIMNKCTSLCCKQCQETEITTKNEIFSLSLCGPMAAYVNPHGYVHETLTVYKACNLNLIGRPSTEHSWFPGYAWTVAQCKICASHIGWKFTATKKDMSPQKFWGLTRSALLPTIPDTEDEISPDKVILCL
How it was run: as §1

[3] = tested on: NRF2 downstream targets, NQO1 and HO-1; assay: NQO1 and HO-1 protein levels in HEK293T and HCA7 cell lines; type: cell-based; details: 48 h
How it was run: as §1

[4] = tested on: HepG2 ARE-luciferase reporter cells; assay: ARE-luciferase activity assay; type: cell-based; details: 48 h, 14: maximum at 1 μM
[5] = tested on: NQO1 and GCLM in BEAS-2B cells; assay: NQO1 and GCLM protein expression in BEAS-2B cells; type: cell-based, human; details: 48 h, all tested concentrations
[6] = tested on: NQO1, TALDO1, and GCLM mRNA in BEAS-2B cells; assay: Quantitative RT-PCR of antioxidant genes in BEAS-2B cells; type: cell-based, human; details: 0.13 μM, 48 h
How it was run: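 BEAS-2B cells were treated with 0.13 μM test compound for 48 h. RNA was extracted, reverse transcribed (SuperScript IV) and quantified by SYBR Green qPCR. Expression was normalized to 18S by the delta-delta-Ct method. Three independent experiments, each in technical triplicate; mean and S.D.; unpaired t-test.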

BEAS-2B cells proteome = assay: Label-free quantitative MS proteomics in BEAS-2B cells; type: cell-based, human; details: 0.13 μM, 48 h, vs DMSO
How it was run: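 BEAS-2B cells received DMSO or 0.13 μM test compound for 48 h, then were lysed in 5% SDS/50 mM TEAB. 20 μg protein was processed on S-traps (chloroacetamide alkylation), digested with trypsin/Lys-C and cleaned on SDB stage tips. About 100 ng peptide ran on a 48 min C18 gradient, timsTOF DIA-PASEF. Library-free search against human UniProt, 1% precursor FDR, MaxLFQ quantitation. Hits: >1.5-fold versus DMSO, adjusted P <0.01.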

BEAS-2B cells = assay: Flow cytometric detection of cell viability after tBHP; type: cell-based, human; details: 50 μM tBHP
How it was run: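 BEAS-2B cells (LHC-9 with pen/strep) were seeded at 1.2 × 10⁴ cells/well overnight, pre-treated with test compound for 24 h, then given 50 μM tBHP for 24 h. Harvested cells were stained with 1 μg/mL propidium iodide. Gating used FSC-A/SSC-A to exclude debris and FSC-H/FSC-A to exclude doublets. Viability was % PI-negative cells. Three independent assays, single points each; mean and S.D.; unpaired t-test.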

Sequence of KEAP1 in HEK293T cells (Q14145 whole entry): as the sequence (Q14145 whole entry) above
Sequence of recombinant KEAP1-Kelch domain (Q14145 312-624): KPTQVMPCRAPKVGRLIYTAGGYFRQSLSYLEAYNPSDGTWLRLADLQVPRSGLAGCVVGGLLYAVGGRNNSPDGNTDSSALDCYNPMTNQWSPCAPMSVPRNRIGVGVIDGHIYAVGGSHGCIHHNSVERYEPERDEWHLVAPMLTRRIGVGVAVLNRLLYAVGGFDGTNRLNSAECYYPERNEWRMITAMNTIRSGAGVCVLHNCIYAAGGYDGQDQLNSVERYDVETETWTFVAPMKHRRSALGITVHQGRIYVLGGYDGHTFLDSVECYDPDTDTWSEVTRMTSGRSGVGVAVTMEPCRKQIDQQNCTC
Sequence of KEAP1 in BEAS-2B cells (Q14145 whole entry): as the sequence (Q14145 whole entry) above

## Cc1ccc(C(CC(=O)O)c2cc(OCCCCCCCNc3cccc4c3C(=O)N(C3CCC(=O)NC3=O)C4=O)c3c(c2)nnn3C)cc1CN1C[C@@H](C)Oc2ccccc2S1(=O)=O (stereo partly drawn) [Compound 14, 3-(7-((7-((2-(2,6-Dioxopiperidin-3-yl)-1,3-dioxoisoindolin-4-yl)amino)heptyl)oxy)-1-methyl-1H-benzo[d][1,2,3]triazol-5-yl)-3-(4-methyl-3-(((R)-4-methyl-1,1-dioxido-3,4-dihydro-2H-benzo[b][1,4,5]oxathiazepin-2-yl)methyl)phenyl)propanoic acid]
[1]
  IC50: 46 nM
KEAP1 in HEK293T cells; HEK293T cells, 48 h
  KEAP1 degradation / expression: robust degradation of KEAP1
KEAP1 in HEK293T cells; HEK293T cells, 48 h and 72 h, comparison of 8 and 14
  KEAP1 degradation at longer time points: degraded KEAP1 more efficiently at 48 and 72 h compared to 8
KEAP1 in HEK293T cells; HEK293T cells, dose titration 0.01–8 μM, 24 h
  hook effect observed at concentrations higher than: higher than 1 μM
KEAP1 in HEK293T cells; HEK-293T, read-out: maximum degradation (Dmax)
  Dmax at 1 µM: 94%
KEAP1 in BEAS-2B cells
  Dmax at 0.0625 µM: 90%
KEAP1 in HCA7 cells
  KEAP1 degradation / expression: robust degradation of KEAP1
[2]
  KEAP1 degradation: did not degrade KEAP1
CRBN
  CRBN levels: no change in CRBN levels
[3]
  HO-1 protein expression: upregulated
  NQO1 protein expression: upregulated
[4]
  induction of luciferase signal compared to the DMSO control group: 3.5 fold
[5]
  increased expression of NQO1 and GCLM, compared with KEAP1 inhibitor 2: equipotent
[6]
  mRNA induction of GCLM: 2 fold
  mRNA induction of NQO1: 4 fold
  mRNA induction of TALDO1: 2 fold
BEAS-2B cells proteome
  ABHD4 abundance (proteomics): significantly upregulated
  ZFP91 abundance (proteomics): Off-target degradation of ZFP91
  abundance of KEAP1 (proteomics): significantly reduced the abundance of KEAP1
  abundance of other Kelch domain proteins KBTBD4, KLHDC2, and KLHL11 (proteomics): not impacted
BEAS-2B cells; between 500 and 16 nM
  rescue of cell viability from tBHP, comparison of 14 and 2: equal potent
BEAS-2B cells; concentrations lower than 16 nM
  rescue of cell viability from tBHP, comparison of 14 and 2: less effective

## COc1cc(C(CC(=O)O)c2ccc(C)c(CN3C[C@@H](C)Oc4ccccc4S3(=O)=O)c2)cc2nnn(C)c12 (stereo partly drawn) [Compound 2, 3-(7-Methoxy-1-methyl-1H-benzo[d][1,2,3]triazol-5-yl)-3-(4-methyl-3-(((R)-4-methyl-1,1-dioxido-3,4-dihydro-2H-benzo[b][1,4,5]oxathiazepin-2-yl)methyl)phenyl)propanoic acid]
[4]
  induction of luciferase signal compared to the DMSO control group: 5- to 6 fold
[6]
  mRNA induction of GCLM: 2 fold
  mRNA induction of NQO1: 4 fold
  mRNA induction of TALDO1: 2 fold
BEAS-2B cells proteome
  ABHD4 abundance (proteomics): not upregulated
  abundance of KEAP1 (proteomics): did not affect KEAP1 expression
BEAS-2B cells; between 500 and 16 nM
  rescue of cell viability from tBHP, comparison of 14 and 2: equal potent
